HIF act = HIF pathway transcriptional activation; U2OS HRE-luciferase reporter, luminescence; normalized: DMSO 0%, desferrioxamine 100%; activation, % at 7.5 µM (by protocol); 300,000 compounds, 0.32% hits; AID 1910;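 active means mean activation of at least 10% of the iron chelator positive control signal, with at least half of replicates also reaching 10%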
Rad51 HR inh = blocks human Rad51 in homologous recombination | 200,000 compounds, 0.085% hits | AID 1385 | inhibition, % at 10 µM | hRad51 DNA strand exchange, fluorescence dequenching | Q06609;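 active means inhibition above 40% at the single screening dose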;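 further: 0% = DMSO control wells and 100% = blanks with heterologous ssDNA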
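System: human Rad51 nucleoprotein filaments preassembled on unlabelled ssDNA. Reagent: labelled 47-mer dsDNA for strand exchange. Schedule: 30-min compound preincubation and 15-min exchange, both room temperature. Measured by: FRET fluorescence dequenching, excitation 485 nm, emission 520 nm. Read-out: Fluorescence-based percent inhibition, control- and blank-normalised. Benchmarks: plate controls and plate blanks.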
H9c2 TAG inh = inhibitors of triacylglycerol accumulation; H9c2 cells, Nile Red lipid (TAG) fluorescence; cells loaded with 200 µM oleic acid; inhibition, % at 12.5 µM; 230,000 compounds, 0.66% hits; AID 651582;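 active means pattern-corrected inhibition of lipid staining of at least 50% with the nuclear-stain viability signal not falling by more than 50%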;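 further: 0% = DMSO wells and 100% = triacsin C control wells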
Hsp70 act = switches on Hsp70 transcription; 200,000 compounds, 0.04% hits; AID 1203; HeLa Hsp70 promoter luciferase reporter, luminescence; scaled: vehicle 0, proteasome-inhibitor control 100%; activation, % at 10 µM;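 active means activation above the mean across all tested compounds plus 3 SD, cutoff set per campaign, cut at about 5.5% in these data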;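 further: 100% = MG132 at 30 µM as the positive control and 0% = DMSO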
ABHD5-PLIN5 inh = ABHD5-PLIN5 protein interaction inhibition. Q00G26+Q8WTS1. Split G. princeps luciferase complementation, luminescence, 4 h. inhibition, % at 4 µM. 360,000 compounds, 0.78% hits;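 active means inhibition above the mean inhibition across every tested compound plus 3 SD, cut at about 22% in these data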;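 further: 0% = DMSO only wells and the 100% control is not disclosed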
Target sequence (Q00G26 whole entry, looked up): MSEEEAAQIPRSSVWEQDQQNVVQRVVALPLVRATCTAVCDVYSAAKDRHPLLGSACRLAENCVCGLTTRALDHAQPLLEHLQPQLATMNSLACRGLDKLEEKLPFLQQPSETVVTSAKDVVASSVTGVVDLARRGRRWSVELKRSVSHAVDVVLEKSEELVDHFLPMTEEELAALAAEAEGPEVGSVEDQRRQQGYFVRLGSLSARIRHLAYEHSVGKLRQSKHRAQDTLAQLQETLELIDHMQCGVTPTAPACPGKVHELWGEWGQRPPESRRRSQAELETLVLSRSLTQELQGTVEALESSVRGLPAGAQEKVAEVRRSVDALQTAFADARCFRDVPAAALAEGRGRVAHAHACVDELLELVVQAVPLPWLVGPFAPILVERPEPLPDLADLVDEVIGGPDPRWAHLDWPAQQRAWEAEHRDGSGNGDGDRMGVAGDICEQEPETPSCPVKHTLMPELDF
Target sequence (Q8WTS1 whole entry, looked up): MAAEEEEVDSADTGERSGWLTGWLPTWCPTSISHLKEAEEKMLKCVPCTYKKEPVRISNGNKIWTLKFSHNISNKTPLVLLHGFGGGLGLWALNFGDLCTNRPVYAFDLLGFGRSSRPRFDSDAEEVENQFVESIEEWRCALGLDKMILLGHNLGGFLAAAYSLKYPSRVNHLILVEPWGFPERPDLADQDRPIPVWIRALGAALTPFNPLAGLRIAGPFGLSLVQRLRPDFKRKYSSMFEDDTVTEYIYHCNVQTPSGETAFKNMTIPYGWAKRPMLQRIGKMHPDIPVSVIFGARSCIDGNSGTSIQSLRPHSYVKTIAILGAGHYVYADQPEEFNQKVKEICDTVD
FXN GAA850 act = increases GAA850 frataxin promoter reporter activity; HEK293 lucGAA850 FXN promoter luciferase reporter, 24 h; percent of 10 µM SAHA response; activation, % at 6 µM; 360,000 compounds, 0.56% hits;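 active means activation above the average of all compounds screened plus 3 SD, cutoff fixed separately per campaign, cut at about 7.5% in these data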;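 further: 0% = DMSO wells and 100% = 10 µM SAHA wells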
GAA30 counter = counter-screen for GAA850 frataxin promoter activators: GAA30 promoter activation. shares compounds with FXN GAA850 act. HEK293 lucGAA30 FXN promoter luciferase, 24 h; DMSO = 0%, 5 µM ipriflavone = 100%. activation, % at 6 µM. 1,900 compounds, 66% hits. AID 588350;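 active means mean activation above the mean of solvent-only control wells plus 3 SD, cut at about 22% in these data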;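 further: counterscreen of GAA850 promoter hits where activity marks nonselective or luminescence artifacts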
FXN GAA850 conf = confirmation of GAA850 frataxin (FXN) promoter activators | shares compounds with FXN GAA850 act | AID 588351 | 1,900 compounds, 86% hits | activation, % at 6 µM | HEK293 lucGAA850 FXN promoter luciferase reporter, 24 h; 100% = activation by SAHA;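 active means mean activation above a set limit taken from the primary screen, cut at about 8% in these data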;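 further: 0% = DMSO wells and 100% = 10 µM SAHA wells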
Numbers without * were called inactive; / = no result shown. An excerpt weighted towards active compounds, which were near 1.9% of everything screened.

SMILES | HIF act | Rad51 HR inh | H9c2 TAG inh | Hsp70 act | ABHD5-PLIN5 inh | FXN GAA850 act | GAA30 counter | FXN GAA850 conf
COC(=O)c1ccc(CSC2=NC[C@@H]3[C@@H]4C(=O)N(Cc5ccccc5)C(=O)[C@@H]4[C@](C)(C(=O)OC)N23)cc1 | / | / | 5.3 | / | 5.5 | 3.9 | / | /
CCc1cccc(C)c1NC(=O)CN1C(=O)c2ccccc2S1(=O)=O | / | -1.6 | 2.8 | -0.1 | 2.8 | 17.5* | 12.2 | 6.6
Cc1c(C=O)c2cc(OCc3ccccc3)ccc2n1C | 3.1 | / | / | / | 8.2 | 7.7* | 105.3* | 32.3*
O=C1c2cc([N+](=O)[O-])cc3cc([N+](=O)[O-])cc(c23)C(=O)N1c1ccccn1 | 0.5 | / | / | -0.2 | 3.6 | 8.2* | 14.9 | 17.3*
CCCC(=O)N1CCN(c2nc3ccccc3s2)CC1 | 0.2 | / | / | / | -0.2 | 4.8 | / | /
COc1cccc(-n2cnc3sc(C)c(C)c3c2=O)c1 | 0.5 | -6.2 | / | 0.2 | -4.7 | 9.3* | 59.3* | 23.7*
CCN(CC(=O)Nc1cc(Cl)ccc1Cl)C(=O)c1ccc(-n2cccn2)cc1 | / | / | -1.8 | / | -15.1 | -0.1 | / | /
Cc1ccc(C(=O)NCCc2csc(-c3cccnc3)n2)cc1 | 1.3 | -1.0 | 12.7 | -0.1 | -12.6 | 19.9* | 76.4* | 27.3*
COc1cc(/C=C2\Oc3cc(O)ccc3C2=O)ccc1O | 2.6 | -38.4 | / | / | 4.0 | 8.3* | 93.7* | 37.9*
CCOCCCNC(=O)c1ccc(OC)c(OC2CCN(C(C)C)CC2)c1 | -6.0 | / | / | / | -1.5 | 2.1 | / | /
Cc1ccccc1-c1nnc(-c2cccs2)o1 | 2.9 | 3.9 | -7.2 | 0.3 | -1.8 | 8.0* | 105.7* | 30.1*
COc1cccc(/C=N/Nc2ccc([N+](=O)[O-])cc2)c1O | 1.3 | / | / | / | -2.4 | 8.1* | 105.7* | 35.0*
CC(=O)CC(C)(C)NC(C)=S | -0.2 | 6.8 | -2.6 | / | -3.9 | 0.7 | / | /
CC1CCc2c(sc(NC(=O)c3noc4c3CCCC4)c2C(N)=O)C1 (stereo unspecified) | / | / | -2.6 | / | -5.9 | 7.8* | 102.4* | 29.3*
COc1ccccc1CN(Cc1cc2c(C)ccc(C)c2[nH]c1=O)Cc1nnnn1Cc1ccco1 | -0.3 | -16.9 | 8.0 | -0.3 | 3.6 | 8.8* | -2.7 | 10.5*
CC(C)C[C@@H](CNCC(=O)[C@H](C)NC(=O)c1[nH]cnc1C(=O)N[C@H](CN)CC(C)C)NC(=O)c1nc[nH]c1C(=O)N[C@@H](C)C(=O)O | / | / | 8.3 | / | 0.3 | -1.1 | / | /
Cc1cccc(Nc2n[nH]c(C)c2[N+](=O)[O-])c1 | 3.6 | / | / | 0.1 | 5.1 | 8.7* | 92.2* | 36.9*
COC(=O)[C@]12CCCCC=C1N(Cc1ccccc1)C(=O)[C@H](CC(=O)N1CCCCC1)C2 | / | / | / | / | -0.9 | / | / | /
COc1ccc(CCNC(=O)CCCCCN2C(=O)[C@@H]3Cc4ccccc4CN3C2=O)cc1OC | -0.1 | / | / | / | -1.4 | -1.6 | / | /
Nc1c(-c2ccccc2)cnc2c(-c3ccccc3)cnn12 | 1.7 | / | -1.0 | / | -2.5 | 8.4* | 90.5* | 35.0*
C=CCOc1ccc2c(c1)C(=NO)c1cc(OCC=C)ccc1-2 | 0.3 | 5.3 | / | -0.2 | -2.1 | 8.0* | 32.3* | 19.5*
O=C(COC(=O)Cc1cccc(C(F)(F)F)c1)NC1CCS(=O)(=O)C1 (stereo unspecified) | -0.3 | / | 6.8 | / | 4.4 | 0.7 | / | /
COC(=O)c1ccc(NC(=O)CSC2=NCCN2)cc1 | 2.7 | -5.3 | / | -0.3 | 2.6 | 10.0* | 34.3* | 16.2*
COc1ccc(O)c(/C=N/Nc2nc(Nc3ccccc3)nc(-n3nc(C)cc3C)n2)c1 | 1.5 | 13.4 | 127.5 | -0.4 | 8.3 | 8.7* | 10.9 | 16.1*
CCOc1ccc(NS(=O)(=O)c2c(C)nc3sccn3c2=O)cc1 | -0.1 | / | -5.6 | / | 6.9 | 1.4 | / | /
SMILES | HIF act | Rad51 HR inh | H9c2 TAG inh | Hsp70 act | ABHD5-PLIN5 inh | FXN GAA850 act | GAA30 counter | FXN GAA850 conf
CCOC(=O)Cc1ccc(Nc2nc(NC)nc3ccsc23)cc1 | / | / | 4.5 | / | 7.8 | 1.9 | / | /
CN(Cc1ccccc1F)C(=O)c1cccc(NC(=O)CC2SC(N3CCCCC3)=NC2=O)c1 (stereo unspecified) | / | / | -3.5 | / | -0.2 | 2.2 | / | /
FC(F)(F)c1cccc(NC(=S)N2CCCCCC2)c1 | 4.4 | 2.6 | 3.7 | -0.2 | -4.5 | 1.2 | / | /
Oc1ccc(-c2csc(-c3cccnc3)n2)cc1O | 2.9 | -1.3 | 26.1 | / | 2.3 | 13.8* | 62.1* | 31.1*
COc1ccc(/C=N/NC(=O)C(C)n2nnc3ccccc32)cc1OC (stereo unspecified) | -0.1 | 18.9 | 6.1 | -0.4 | -2.2 | 8.5* | 20.4 | 10.8*
COc1ccc(C(C(=O)NCC2CCCO2)N(C(=O)CNC(=O)c2cccs2)c2ccc(C(C)=O)cc2)cc1OC (stereo unspecified) | -0.1 | 5.5 | 1.9 | 0.1 | -2.9 | 0.0 | / | /
CCN1C(=O)[C@H]2[C@@H](c3ccc(C)cc3)N3C(=O)N(c4cccc(Br)c4)C(=O)[C@@]3(CC(C)C)[C@H]2C1=O | -0.5 | / | -26.0 | / | -6.7 | 15.6* | 21.9* | 11.4*
O=C(CCCN1C(=O)c2ccccc2C1=O)Nc1c(C(=O)C2CC2)oc2ccccc12 | -0.4 | 3.9 | -0.8 | 0.0 | -1.9 | 17.3* | 27.8* | 8.6*
C=CCN(CC=C)Cc1cc(=O)oc2ccc3ccccc3c12 | / | / | / | / | -0.2 | / | / | /
CCOC(=O)CNC(=O)Cn1cnc2c(nnn2-c2cccc(OC)c2)c1=O | -0.6 | / | / | / | 1.4 | -0.6 | / | /
O=S(=O)(Nc1ccc(N=Nc2ccc(O)c3ccccc23)cc1)c1ccccc1 | -0.3 | -2.5 | / | -0.3 | 11.6 | 3.4 | / | /
CCOC(=O)N(C)c1c(CC)nc2c(OCCC3CCCCC3)cccn12 | / | / | 6.8 | / | -3.3 | -3.3 | / | /
COc1ccc(C(=O)Nc2ccc3c(c2)nc(CCNC(C)=O)n3C)cc1 | 1.7 | -7.4 | / | -0.4 | -0.1 | 5.1 | / | /
Cc1ccc2oc(-c3ccc(C)c(NC(=S)NC(=O)c4cccs4)c3)nc2c1 | 2.0 | 3.7 | / | -0.1 | -8.8 | 8.6* | 95.5* | 19.4*
CCCCOC(=O)Nc1ccc(C(=O)OC)cc1 | 2.8 | 1.6 | / | -0.4 | -2.7 | 2.5 | / | /
O=C1N[C@H](Cc2ccccc2)COC(=O)[C@@H](Cc2ccc(F)cc2)CC/C=C/C[C@H]1CC(=O)N(CCO)Cc1ccccc1 | / | / | 16.0 | / | -17.1 | -1.3 | / | /
O=S1(=O)N=C(Nc2ccc(O)cc2)c2ccccc21 | -0.2 | -7.2 | -10.1 | -0.3 | 10.9 | 1.1 | / | /
COc1ccc(C(=O)NC(NC(=O)c2ccc(OC)c(OC)c2)c2ccccc2F)cc1OC | 0.1 | / | 0.9 | 0.5 | -1.4 | 3.4 | / | /
O=C(O)Cn1cc(/C=C/[N+](=O)[O-])c2ccccc21 | 0.2 | -7.1 | 4.5 | -0.3 | 15.0 | -0.6 | / | /

Bioassay records deposited in PubChem by several laboratories.
